This note sets out measurements from ChEMBL document CHEMBL1177875, “Antitumor activity of (-)-alpha-bisabolol-based thiosemicarbazones against human tumor cell lines” (2010).

What all share (type): functional
A short description of assay [1]: Cytotoxicity against human NCI/ADR cells by sulforhodamine B assay. The conditions noted are these: NCI/ADR-RES; for CC50: read-out: LC50 (the source's name). Summed up: (§1)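 Growth of the human tumor cell line was read colorimetrically with sulforhodamine B, following the NCI standard protocol, with doxorubicin as positive control. Compounds were tested at four concentrations in 10-fold dilutions (0.25 to 250). Dose-response curves gave GI50 (the concentration for 50% growth inhibition), TGI (total growth inhibition) and LC50 (50% cell death).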

Another assay deals with NCI-H460. Nature of the assay: Cytotoxicity against human NCI-H460 cells by sulforhodamine B assay. The conditions noted are these: for CC50: read-out: LC50 (the source's name). A digest of the protocol: as §1
For the next assay, the system named is MCF7. Nature of the assay: Cytotoxicity against human MCF7 cells by sulforhodamine B assay. As to conditions: for CC50: read-out: LC50 (the source's name). A digest of the protocol: as §1
The test system of a further assay is HT-29. The assay can be described thus: Cytotoxicity against human HT-29 cells by sulforhodamine B assay. The conditions noted are these: for CC50: read-out: LC50 (the source's name). A digest of the protocol: as §1
(In SRB staining, fixed cells bind dye roughly in proportion to their protein.)

For the next assay, the system named is UACC-62. Nature of the assay: Cytotoxicity against human UACC62 cells by sulforhodamine B assay. Summed up:
as §1

A short description of assay [2]: Cytotoxicity against human PCO3 cells by sulforhodamine B assay. The conditions noted are these: for CC50: read-out: LC50 (the source's name). Summed up: as §1
A further assay has as its system OVCAR-3. The assay can be described thus: Cytotoxicity against human OVCAR-3 cells by sulforhodamine B assay. The conditions noted are these: for CC50: read-out: LC50 (the source's name). A digest of the protocol:
as §1

The subject of another assay is K562. Nature of the assay: Cytotoxicity against human K562 cells by sulforhodamine B assay. The conditions noted are these: for CC50: read-out: LC50 (the source's name). A digest of the protocol:
as §1

On to `COc1ccc(/C=N\NC(=S)NC(C)(C)CCC[C@](C)(O)[C@@H]2CC=C(C)CC2)cc1`, for which the GI50 in assay [1] amounted to 6.73 µM; with NCI-H460, 5.1 µM; in the assay on MCF7, 6.5 µM; in the assay on HT-29 it was 7.42 µM; in the assay on UACC-62 it was 7.42 µM; in assay [2], 7.66 µM. Also, the GI50 with OVCAR-3 worked out at 6.5 µM; with K562, 0.22 µM. Besides, the concentration for total growth inhibition (TGI) in assay [1] was 57 µM; in the assay with NCI-H460, above 100 µM; in the assay on MCF7 it was 94.9 µM; with HT-29, 35.1 µM; with UACC-62 it was 22.1 µM; in assay [2], 76 µM. The concentration for total growth inhibition (TGI) in the assay on OVCAR-3 was 15.8 µM; with K562, 34.9 µM. Besides, the CC50 in assay [1] was above 100 µM; in the assay on NCI-H460, above 100 µM; with MCF7, above 100 µM; in the assay with HT-29, above 100 µM; in assay [2] it was above 100 µM; in the assay with OVCAR-3 it was 46.2 µM. Also, in the assay with K562, the CC50 was above 100 µM. Besides, in the assay with UACC-62, the LC50 (50% cell kill) worked out at 48.5 µM.

Regarding `CC(C)=CCC[C@](C)(O)[C@@H]1CC=C(C)CC1` [LEVOMENOL], the 50% growth inhibitory concentration (GI50) (in assay [1]; in the assay with NCI-H460; in the assay with MCF7; in the assay with HT-29; in the assay with UACC-62; in assay [2]) was above 100 µM in each case. Moreover, the figures for the GI50 in the assay on OVCAR-3 and with K562 were above 100 µM and 6.37 µM, respectively. For the same molecule, the TGI (in assay [1]; with NCI-H460; in the assay on MCF7; in the assay on HT-29; with UACC-62; in assay [2]) was above 100 µM each time. In addition, the TGI with OVCAR-3 and in the assay with K562 was above 100 µM in each case. Besides, the CC50 (in assay [1]; in the assay on NCI-H460; in the assay with MCF7; in the assay with HT-29; in assay [2]; with OVCAR-3) was above 100 µM throughout. Also, the CC50 in the assay on K562 is above 100 µM.

Take `CC1=CC[C@@H]([C@@](C)(O)CCCC(C)(C)NC(=S)N/N=C\c2cccc([N+](=O)[O-])c2)CC1`: the GI50 in assay [1] amounted to 6.72 µM; in the assay on NCI-H460 it was 8.29 µM; in the assay with MCF7, 6.72 µM; in the assay with HT-29 it was 14.1 µM; in the assay on UACC-62 it was 7.84 µM; in assay [2] it was 5.6 µM. Moreover, the 50% growth inhibitory concentration (GI50) in the assay with OVCAR-3 was found to be 8.51 µM; in the assay on K562 it was 0.02 µM. Further, the concentration for total growth inhibition (TGI) in assay [1] worked out at 38 µM; with NCI-H460, 68.6 µM; with MCF7, 18.3 µM; with HT-29 it was 57.1 µM; with UACC-62, 24.7 µM; in assay [2], 20.7 µM. The TGI in the assay on OVCAR-3 is 40.8 µM; in the assay with K562 it was 0.56 µM. Further, the CC50 in assay [1] was above 100 µM; in the assay with NCI-H460, above 100 µM; in the assay on MCF7 it was 47.3 µM; in the assay on HT-29, above 100 µM; in assay [2], 52.5 µM; in the assay with OVCAR-3 it was above 100 µM. Further, the CC50 with K562 worked out at 12.6 µM. Also, in the assay with UACC-62, the LC50 (50% cell kill) turned out to be 49.3 µM.

On to `CC1=CC[C@@H]([C@@](C)(O)CCCC(C)(C)NC(=S)N/N=C\c2ccc([N+](=O)[O-])cc2)CC1`, for which the GI50 in assay [1] worked out at 12.8 µM; in the assay with NCI-H460, 10.1 µM; in the assay on MCF7 it was 17.7 µM; in the assay on HT-29 it was 12.3 µM; in the assay with UACC-62 it was 20.8 µM; in assay [2], 18.1 µM. Moreover, the GI50 was 13.4 µM in the assay with OVCAR-3 and 4.22 µM with K562. The concentration for total growth inhibition (TGI) is above 100 µM in assay [1]; above 100 µM in the assay with NCI-H460; above 100 µM in the assay on MCF7; 62.8 µM with HT-29; 62.2 µM in the assay with UACC-62; above 100 µM in assay [2]. Further, the TGI with OVCAR-3 is 88.6 µM; with K562, 9.56 µM. Moreover, the CC50 (in assay [1]; in the assay on NCI-H460; in the assay on MCF7; in the assay with HT-29; in assay [2]; in the assay with OVCAR-3) was above 100 µM in each case. Moreover, the CC50 in the assay on K562 was 45.5 µM. The molecule also returned an LC50 (50% cell kill) in the assay on UACC-62 above 100 µM.

As to `CC1=CC[C@@H]([C@@](C)(O)CCCC(C)(C)NC(=S)N/N=C\c2ccc(Cl)cc2)CC1`, the GI50 in assay [1] is 7.58 µM; in the assay with NCI-H460, 8.72 µM; in the assay with MCF7, 6.89 µM; in the assay with HT-29 it was 7.35 µM; in the assay with UACC-62 it was 7.35 µM; in assay [2], 7.58 µM. The concentration for 50% growth inhibition (GI50) in the assay with OVCAR-3 is 6.66 µM; in the assay on K562, 0.04 µM. For the same molecule, the concentration for total growth inhibition (TGI) in assay [1] is 36.4 µM; in the assay with NCI-H460, above 100 µM; with MCF7, 15.8 µM; with HT-29, 22.6 µM; in the assay with UACC-62, 13.8 µM; in assay [2], 22.7 µM. Moreover, the total growth inhibition concentration (TGI) with OVCAR-3 came out at 12.8 µM; with K562, 0.73 µM. The CC50 is above 100 µM in assay [1]; above 100 µM in the assay with NCI-H460; 44.3 µM with MCF7; 47.3 µM in the assay on HT-29; 48.5 µM in assay [2]; 40.6 µM in the assay on OVCAR-3. Besides, in the assay with K562, the CC50 came to 10.3 µM. In the assay with UACC-62, this molecule had an LC50 (50% cell kill) of 40.6 µM.

The GI50 is the concentration that inhibits growth by half. What is called TGI is the concentration giving total growth inhibition. The low end stands for greater sensitivity of the cells, the high end for lower sensitivity of the cells.
